According to ChEMBL document CHEMBL3232795, “Using 'biased-privileged' scaffolds to identify lysine methyltransferase inhibitors” (Bioorg Med Chem, 2014):
Calls of active or inactive are those of the source. No cut-off for these calls is given here.

Molecular target: T1, Histone-lysine N-methyltransferase SETD7 (Homo sapiens) (UniProt Q8WTS6)
T1 sequence (whole entry): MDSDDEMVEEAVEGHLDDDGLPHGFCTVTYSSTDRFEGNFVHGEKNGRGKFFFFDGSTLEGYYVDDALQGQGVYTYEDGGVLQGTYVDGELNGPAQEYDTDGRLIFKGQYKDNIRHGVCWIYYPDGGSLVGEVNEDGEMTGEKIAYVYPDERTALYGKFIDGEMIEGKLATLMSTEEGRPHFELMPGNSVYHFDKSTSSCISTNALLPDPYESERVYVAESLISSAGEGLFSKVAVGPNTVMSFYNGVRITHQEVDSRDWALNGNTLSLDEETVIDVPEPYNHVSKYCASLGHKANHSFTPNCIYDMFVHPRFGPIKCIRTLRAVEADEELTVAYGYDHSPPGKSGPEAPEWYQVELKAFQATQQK
Test: Inhibition of SET7 (unknown origin)-mediated methylation of histone H3(1-20)cys-biotin at 15 to 50 uM after 5 mins by scintillation proximity assay in presence of [3H]-S-adenosyl-methionine
Procedure, shortened: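 SET7 (25 nM) with biotinylated H3(1–20)-cys peptide (900 nM) and compound (2% DMSO final) in Tris pH 8.5 buffer with BSA, EDTA and DTT, 5 min at 30 °C. Started with SAM (2 µM) carrying trace 3H-SAM (0.2 µM), 8 min at 30 °C. Quenched onto streptavidin SPA beads in acetate pH 5.0 with excess cold SAM, then counted. Background-subtracted CPM expressed as percent of DMSO control. Tested twice.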

SMILES | inhibition
O=C(O)c1cccc(CNc2cccc(-n3ccc4c(-c5ccc(C(F)(F)F)cc5)ncnc43)c2)c1 | Active
O=C(O)c1cccc(NCc2cccc(-n3ccc4cc(-c5ccc(C(F)(F)F)cc5)ccc43)c2)c1 | Active
O=C(O)c1cccc(NCc2cccc(-n3ncc4cc(-c5ccc(C(F)(F)F)cc5)ccc43)c2)c1 | Active
O=C(O)c1cccc(NCc2cccc(-n3ccc4cc(-c5ccc(C(F)(F)F)cc5)cnc43)c2)c1 | Active
O=C(O)c1cccc(NCc2cccc(-n3cnc4c(-c5ccc(C(F)(F)F)cc5)cccc43)c2)c1 | Active
O=C(O)c1cccc(NCc2cccc(-n3ccc4c(-c5ccc(C(F)(F)F)cc5)cccc43)c2)c1 | Active
O=C(O)c1cccc(NCc2cccc(-n3ccc4c(-c5ccc(C(F)(F)F)cc5)ncnc43)c2)c1 | Active
O=C(O)c1cccc(NCc2ccc(-n3ccc4c(-c5ccc(C(F)(F)F)cc5)ncnc43)s2)c1 | Active

Continued, values first:

inhibition | SMILES
Active | O=[N+]([O-])c1ccc(S(=O)(=O)Nc2cccc(-n3ccc4c(-c5ccc(C(F)(F)F)cc5)cccc43)c2)cc1
Active | O=[N+]([O-])c1cccc(S(=O)(=O)Nc2cccc(-n3ccc4c(-c5ccc(C(F)(F)F)cc5)cccc43)c2)c1
Active | CS(=O)(=O)c1ccc(S(=O)(=O)Nc2cccc(-n3ccc4c(-c5ccc(C(F)(F)F)cc5)cccc43)c2)cc1
Active | Cc1cc(O)c(C(=O)O)cc1S(=O)(=O)Nc1cccc(-n2ccc3c(-c4ccc(C(F)(F)F)cc4)cccc32)c1
Active | O=C(O)c1ccccc1S(=O)(=O)Nc1cccc(-n2ccc3c(-c4ccc(C(F)(F)F)cc4)cccc32)c1
Active | CC(=O)Nc1nc(C)c(S(=O)(=O)Nc2cccc(-n3ccc4c(-c5ccc(C(F)(F)F)cc5)cccc43)c2)s1
Active | O=C(O)c1ccc(S(=O)(=O)Nc2cccc(-n3ccc4c(-c5ccc(C(F)(F)F)cc5)cccc43)c2)cc1
Active | O=C(O)c1cccc(S(=O)(=O)Nc2cccc(-n3ccc4c(-c5ccc(C(F)(F)F)cc5)cccc43)c2)c1
Active | O=[N+]([O-])c1ccccc1S(=O)(=O)Nc1cccc(-n2ccc3c(-c4ccc(C(F)(F)F)cc4)cccc32)c1

Molecular target: T1, Histone-lysine N-methyltransferase SETD7 (Homo sapiens)
Test: Inhibition of methyl-transferase activity in GST-tagged recombinant SET7/9 (unknown origin) expressed in Escherichia coli BL21 using H3(1-20)-cys-biotin as substrate at 40 uM preincubated for 5 mins followed by substrate addition by ELISA relative to control
Procedure, shortened: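 GST-fused SET7 (residues 52–366), expressed in bacteria. Enzyme at 2.8 nM with SAM (300 nM) in Tris pH 8.0 buffer (4% DMSO, BSA, EDTA, DTT, Triton X-100) on streptavidin plates, preincubated with compound 5 min at room temperature. Biotinylated H3(1–20)-cys substrate (900 nM) added, 5 min at 30 °C. Stopped with acetate pH 5.0. H3K4me1 detected with antibody, HRP secondary and chemiluminescence; signal given relative to DMSO control.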

inhibition | SMILES
Active | O=C(O)c1cccc(SCc2cccc(-n3ccc4c(Br)cccc43)c2)c1
Active | O=C(O)c1cccc(SCc2cccc(-n3ccc4cc(Br)ccc43)c2)c1
Active | Cc1ccc(-c2cccc3c2ccn3-c2cccc(CNc3cccc(C(=O)O)c3)c2)cc1
50% | O=C(O)c1cccc(NCc2cccc(-n3ccc4c(-c5ccccc5)cccc43)c2)c1
Active | CC(=O)Nc1ccc(-c2cccc3c2ccn3-c2cccc(CNc3cccc(C(=O)O)c3)c2)cc1
12% | N[C@@H](CCSCc1cccc(-n2ccc3cc(Br)ccc32)c1)C(=O)O
50% | O=C(O)c1cccc(SCc2cccc(-n3ccc4c(-c5ccccc5)cccc43)c2)c1
Active | O=C(O)c1cccc(NCc2cccc(-n3ccc4c(-c5ccc(C(F)(F)F)cc5)cccc43)c2)c1
inactive | O=C(O)c1ccc(-c2cccc3c2ccn3-c2cccc(CNc3cccc(C(=O)O)c3)c2)cc1
Active | O=C(O)c1cccc(NCc2cccc(-n3ccc4c(-c5ccc6ccccc6c5)cccc43)c2)c1
Active | O=C(O)CCCSCc1cccc(-n2ccc3cc(Br)ccc32)c1

Molecular target: T2, Histone-lysine N-methyltransferase EHMT2 (Homo sapiens, UniProt Q96KQ7)
T2 sequence (Q96KQ7 whole entry): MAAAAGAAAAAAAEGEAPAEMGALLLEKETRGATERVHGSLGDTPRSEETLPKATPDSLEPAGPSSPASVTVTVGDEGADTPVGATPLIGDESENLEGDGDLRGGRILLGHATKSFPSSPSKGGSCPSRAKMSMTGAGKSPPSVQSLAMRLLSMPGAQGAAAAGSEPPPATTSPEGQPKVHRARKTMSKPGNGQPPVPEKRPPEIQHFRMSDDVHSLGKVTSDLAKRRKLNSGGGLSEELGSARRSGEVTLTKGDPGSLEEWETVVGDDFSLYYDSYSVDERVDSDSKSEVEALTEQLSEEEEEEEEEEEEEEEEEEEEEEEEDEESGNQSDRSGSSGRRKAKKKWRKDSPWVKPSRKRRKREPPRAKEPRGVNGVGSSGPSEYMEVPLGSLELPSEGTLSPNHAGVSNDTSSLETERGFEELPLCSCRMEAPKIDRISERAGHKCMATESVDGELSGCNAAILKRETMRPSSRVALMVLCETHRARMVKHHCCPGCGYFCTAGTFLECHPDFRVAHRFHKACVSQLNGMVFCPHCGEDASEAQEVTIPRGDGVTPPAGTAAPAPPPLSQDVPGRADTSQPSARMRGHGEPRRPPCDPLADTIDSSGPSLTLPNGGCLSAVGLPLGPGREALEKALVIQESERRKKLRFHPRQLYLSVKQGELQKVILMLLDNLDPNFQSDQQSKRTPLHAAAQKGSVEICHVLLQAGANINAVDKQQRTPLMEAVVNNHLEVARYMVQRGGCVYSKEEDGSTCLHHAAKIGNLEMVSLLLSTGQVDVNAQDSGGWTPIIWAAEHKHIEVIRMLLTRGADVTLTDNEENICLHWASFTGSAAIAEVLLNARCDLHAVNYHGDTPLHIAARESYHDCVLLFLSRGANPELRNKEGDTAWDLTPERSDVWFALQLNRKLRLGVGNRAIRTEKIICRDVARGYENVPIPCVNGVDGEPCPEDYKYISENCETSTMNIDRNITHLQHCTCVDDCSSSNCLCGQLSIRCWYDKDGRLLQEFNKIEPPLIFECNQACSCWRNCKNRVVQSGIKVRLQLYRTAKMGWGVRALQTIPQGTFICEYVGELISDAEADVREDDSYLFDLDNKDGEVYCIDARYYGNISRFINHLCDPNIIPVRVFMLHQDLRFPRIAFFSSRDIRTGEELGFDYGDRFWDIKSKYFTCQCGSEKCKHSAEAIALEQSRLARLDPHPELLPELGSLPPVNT
Test: Inhibition of C-terminal GST-tagged human G9a-mediated-methylation of histone3 expressed in Escherichia coli BL21(DE3) by scintillation proximity assay

IC50 | SMILES
26.4 µM | O=C(O)c1cccc(NCc2cccc(-n3ccc4c(-c5ccc(C(F)(F)F)cc5)cccc43)c2)c1
